Laboratory results from ChEMBL document CHEMBL4196135, “Helvolic Acid Derivatives with Antibacterial Activities against Streptococcus agalactiae from the Marine-Derived Fungus Aspergillus fumigatus HNMF0047” (2018).
Values after ≈ are worked out from the molar mass of the structure shown. Active and inactive are the calls of the source. No cut-off for these calls is given here.

Tests used:
Streptococcus agalactiae = assay: Antimicrobial activity against Streptococcus agalactiae after 24 hrs by two-fold dilution method; assay type: functional
Procedure, shortened: (§1)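 Two-fold serial dilution assay reporting MIC in μg/mL, run alongside Staphylococcus aureus, Escherichia coli, Bacillus subtilis and Streptococcus agalactiae. Tobramycin served as positive control.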

Staphylococcus aureus = assay: Antimicrobial activity against Staphylococcus aureus after 24 hrs by two-fold dilution method; assay type: functional; procedure, shortened: as §1
Escherichia coli = assay: Antimicrobial activity against Escherichia coli at 128 ug/ml after 24 hrs by two-fold dilution method; assay type: functional, organism-based
Bacillus subtilis = assay: Antimicrobial activity against Bacillus subtilis at 128 ug/ml after 24 hrs by two-fold dilution method; assay type: functional, organism-based

SMILES | MIC (Streptococcus agalactiae) [µg/mL] | MIC (Staphylococcus aureus) [µg/mL] | Activity (Escherichia coli) | Activity (Bacillus subtilis)
CC(=O)O[C@H]1C[C@@]2(C)[C@@H](CC[C@H]3[C@@]4(C)C=CC(=O)[C@@H](C)[C@@H]4[C@H](OC(C)=O)C(=O)[C@@]32C)/C1=C1\CC[C@@H](C(C)(C)O)OC1=O | 64 (≈ 109 µM) | > 128 | inactive | inactive
CC(=O)O[C@H]1C[C@@]2(C)[C@@H](CC[C@H]3[C@@]4(C)C=CC(=O)[C@@H](C)[C@@H]4[C@H](OC(C)=O)C(=O)[C@@]32C)/C1=C1\CC[C@H](C(C)(C)O)OC1=O | > 128 | > 128 | inactive | inactive
NC[C@H]1O[C@H](O[C@H]2[C@H](O)[C@@H](O[C@H]3O[C@H](CO)[C@@H](O)[C@H](N)[C@H]3O)[C@H](N)C[C@@H]2N)[C@H](N)C[C@@H]1O [TOBRAMYCIN] | 32 (≈ 68.4 µM) | 1 (≈ 2.14 µM) | – | –
CC(=O)O[C@@H]1C(=O)[C@@]2(C)[C@@H](CC[C@H]3C4=C(CCC=C(C)C)C(=O)O[C@H]4C[C@@]32C)[C@@]2(C)C=CC(=O)[C@@H](C)[C@H]12 | > 128 | > 128 | inactive | inactive
CC(C)=CCCC1=C2[C@H](C[C@@]3(C)[C@H]2CC[C@H]2[C@@]4(C)C=CC(=O)[C@@H](C)[C@@H]4[C@H](O)C(=O)[C@@]23C)OC1=O | > 128 | > 128 | inactive | inactive
CC(=O)O[C@@H]1C(=O)[C@@]2(C)[C@@H](CC[C@H]3C4=C(CCC=C(C)C)C(=O)O[C@H]4C[C@@]32C)[C@@]2(C)CCC(=O)[C@@H](C)[C@H]12 | > 128 | > 128 | inactive | inactive
CCC(=O)O[C@H]1C[C@@]2(C)[C@@H](CC[C@H]3[C@@]4(C)C=CC(=O)[C@@H](C)[C@@H]4[C@H](OC(C)=O)C(=O)[C@@]32C)/C1=C(\CCC=C(C)C)C(=O)O | 16 (≈ 27.5 µM) | 16 (≈ 27.5 µM) | inactive | inactive
CCC(=O)O[C@@H]1C(=O)[C@@]2(C)[C@@H](CC[C@H]3/C(=C(\CCC=C(C)C)C(=O)O)[C@@H](OC(C)=O)C[C@@]32C)[C@@]2(C)C=CC(=O)[C@@H](C)[C@H]12 | 2 (≈ 3.43 µM) | 8 (≈ 13.7 µM) | inactive | inactive
CCC(=O)O[C@@H]1C(=O)[C@@]2(C)[C@@H](CC[C@H]3C4=C(CCC=C(C)C)C(=O)O[C@H]4C[C@@]32C)[C@@]2(C)C=CC(=O)[C@@H](C)[C@H]12 | > 128 | > 128 | inactive | inactive
CC(C)=CCCC1=C2[C@H](C[C@@]3(C)[C@H]2CC[C@H]2[C@@]4(C)CCC(=O)[C@@H](C)[C@@H]4[C@H](O)C(=O)[C@@]23C)OC1=O | > 128 | > 128 | inactive | inactive
CC(=O)O[C@H]1C[C@@]2(C)[C@@H](CC[C@H]3[C@@]4(C)C=CC(=O)[C@@H](C)[C@@H]4[C@H](OC(C)=O)C(=O)[C@@]32C)/C1=C(\CCC=C(C)C)C(=O)O [HELVOLIC ACID] | 8 (≈ 14.1 µM) | 16 (≈ 28.1 µM) | inactive | inactive
